Compound activity from PubChem.
PERK inhibitor – inhibitors of human PERK kinase | CHO PERK-DD fusion, SEAP luminescence translation reporter | 0.17% of 220,000 active | inhibition, % at 5.6 µM | AID 1416;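 active = inhibition above the mean inhibition of all tested compounds plus 3 SD, set separately per screening campaign, cut at about 2.9% in these data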;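 also: PERK kinase domain activated by AP20187 dimerizer at 100 nM; 0% = DMSO with dimerizer and 100% = rapamycin at 8.4 µM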
STAT3 act – activators of IL-6 induced STAT3 signaling | U3A cells, IL-6 STAT3-luciferase reporter, luminescence; 100% = signal with IL-6 EC80 alone | activation (% of control), % at 5.6 µM | 0.91% of 190,000 active | AID 871;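 active = activation above the screen-wide mean of compound activation plus 3 SD, cut at about 130% in these data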;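 also: 0% = background luminescence of wells with medium and substrate only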
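Material: human U3A cells carrying STAT3-luciferase construct. Measured by: reporter luminescence signal. Timing: compound 1 h, then IL-6 6 h at 37 °C.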
STAT3 blocker – STAT3 signaling inhibition | U3A cells, IL-6 STAT3-luciferase reporter, luminescence; host cell line lacks STAT1 | inhibition, % at 5.5 µM | 0.89% of 190,000 active;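 active = inhibition above the mean inhibition across all screened compounds plus 3 SD, cut at about 44% in these data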;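 also: 0% = DMSO only wells and 100% = 100 µM nifuroxazide control wells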
STAT1 blocker – inhibitors of IFN-gamma induced STAT1 signaling | NIH 3T3 STAT1-luciferase reporter, luminescence | AID 920 | inhibition, % at 5.5 µM | 0.35% of 200,000 active;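 active = inhibition above a set limit, the mean inhibition across all tested compounds plus 3 SD, cut at about 34% in these data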;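 also: 0% = IFN-gamma with DMSO and 100% = IFN-gamma with 300 µM nifuroxazide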
The depositor's hits bear a star; . = not tested or not shown. An excerpt weighted towards active compounds, which were near 1.8% of everything screened.

SMILES	PERK inhibitor	STAT3 act	STAT3 blocker	STAT1 blocker
COc1ccc2c(c1)sc1nc(-c3ccccc3)cn12	0	15	106*	71*
CSCC(CO)NS(=O)(=O)c1ccc(C)cc1 (stereo not given)	2.9*	.	.	.
N#CCSc1nc2scc(-c3cccs3)c2c(=O)n1CCc1ccccc1	3	95	13	4
COc1ccc(/C=N/NC(=O)c2ccc(N(C)S(=O)(=O)c3ccccc3)cc2)cc1OC	0	108	-7	-2
Cc1c(NC(=O)C(C)N2C(=O)NC3(CCC(C)CC3)C2=O)c(=O)n(-c2ccccc2)n1C (stereo not given)	0	97	8	5
O=Cc1ccc(-c2cc(Cl)ccc2Cl)[nH]1	3.3*	104	0	-1
O=S1(=O)CCN(Cc2cccc(C(F)(F)F)c2)CC1	2	106	-5	10
C/C(O)=C(\C#N)c1nnc2n1CCCCC2	2	101	3	0
COc1ccccc1NC(=O)C1CCC(CNc2c(N3CCCCC3)c(=O)c2=O)CC1 (stereo not given)	1	.	.	.
CCOc1ccccc1-c1c2cc(O)c(=O)cc-2oc2cc(O)c(O)cc12	1	103	-5	6
Nc1ccc(C(=O)OCCCc2nc3cc4ccccc4cc3[nH]2)cc1	-1	.	.	.
O=C1CC(C(=O)Nc2cccc(F)c2)n2ncnc2N1 (stereo not given)	1	98	3	0
O=C(COc1ccc(Cl)cc1)NC1=NN(c2ccccc2)C(=O)C1	-1	103	-3	2
Cc1ccc(/C(O)=C2\C(=O)C(=O)N(Cc3cccnc3)C2c2ccccc2[N+](=O)[O-])cc1 (stereo not given)	0	133*	-34	-18
Cc1cc(/C=C2/C(=N)N3C(=NC2=O)SN=C3S(C)(=O)=O)c(C)n1-c1ccccc1F	3.4*	94	9	-15
Cc1ccc(NC(=O)c2cc(=O)n(Cc3ccccc3)c(=O)[nH]2)cc1C	0	97	6	3
COc1cccc(N2CCN(C(=O)Nc3ccccc3Cl)CC2)c1	1	91	18	-7
CS(=O)(=O)c1ccc2nc(NC(=O)c3ccc(NS(=O)(=O)c4cccc([N+](=O)[O-])c4)cc3)sc2c1	2	.	.	.
COc1ccc(-c2nn(-c3ccccc3)cc2C(=O)O)cc1	3.2*	96	14	3
COC(=O)c1ccc2nc(-c3ccc4c(c3)OCO4)cn2c1	0	25	89*	66*
COc1cc(/C=C/[N+](=O)[O-])ccc1OCc1cccc(C(=O)O)c1	1	20	93*	90*
Nc1nn2cc(-c3ccccc3)nc2c2ccccc12	0	135*	-40	-47
CS(=O)(=O)NCCNC(=O)c1cc(OCC(F)(F)F)ccc1OCC(F)(F)F	0	99	3	4
Cn1c(=O)cc(C(=O)N/N=C/c2ccc(Cl)cc2)[nH]c1=O	2.9*	.	.	.
CCOC(=O)c1cn(-c2nc(-c3ccc(Cl)cc3)cs2)c2c(F)c(N3CC(C)OC(C)C3)c(F)cc2c1=O (stereo not given)	3.2*	103	2	4
SMILES	PERK inhibitor	STAT3 act	STAT3 blocker	STAT1 blocker
Cc1cc(C)c(NC(=O)NC(=O)C(Cl)(Cl)Cl)c(C)c1	3.5*	105	-1	-4
CCOC(=O)C(=Cc1ccc(Br)cc1)C(=O)OCC	-1	.	.	.
COc1ccc(-c2n(CC(=O)OC3CC(C)CCC3C(C)C)c3ccccc3[n+]2C)cc1 (stereo not given)	1	58	52*	57*
Cc1ccc(S(N)(=O)=O)cc1NC(=O)C1CC2CCC1C2 (stereo not given)	3.0*	98	9	0
CC1(C)C2CCC(C2)C1(C)NC(=O)CNC1CCCCC1 (stereo not given)	0	116	-10	1
CCOC(=O)c1c(C)[nH]c(C)c1C(=O)CSc1nnc(-c2cc(OC)c(OC)c(OC)c2)o1	3.2*	102	3	-2
O=c1ccc(-c2ccccc2)n[nH]1	3.0*	99	8	-5
COc1ccc(-n2nc3cc(C)c(NC(C)=O)cc3n2)cc1	0	38	76*	39*
CCOCCCNC(=O)c1cc2c(-c3ccc(Cl)cc3)nn(C)c2s1	-1	136*	-32	1
Cc1ccc(C(=O)N/N=C/c2ccc([N+](=O)[O-])s2)cc1	0	36	76*	80*
O=C(O)CCS(=O)(=O)c1nc(-c2cccs2)cc(C(F)(F)F)n1	-1	95	12	27
CCOC(=O)c1cccc(NC(=O)Nc2ccc(OCC)cc2)c1	-2	59	53*	65*
CCN(CC)CCN1C(=O)C(=O)/C(=C(/O)c2c(C)[nH]c(C(=O)OC)c2C)C1c1ccc(C)o1 (stereo not given)	0	.	.	.
C=CCNC(=S)Nc1cccc2ccccc12	3.0*	100	10	-2
CCN1CCN(CC(=O)c2c[nH]c3ccccc23)CC1	0	133*	-31	-2
O=C(COC(=O)c1cc[n+]([O-])cc1)Nc1ccc(Cl)cc1[N+](=O)[O-]	0	113	-13	-1
Clc1ccc(Cn2ncc3c(N4CCCCC4)ncnc32)cc1	0	91	14	3
O=C(O)C/C(=C\c1ccc(Cl)cc1)c1nc2ccccc2o1	2	98	11	-13
Cc1ccc(NC(=O)c2ccccc2NS(=O)(=O)c2ccc(F)cc2)cc1S(=O)(=O)N1CCCCC1	0	72	34	10
Cc1cc(C(=O)NC(C)Cc2ccccc2)cc(C)c1[N+](=O)[O-] (stereo not given)	-1	84	21	1
O=C(O)Cn1nc(-c2ccccc2)oc1=O	3.0*	97	3	1
CCOC(=O)c1[nH]c2ccccc2c1NC(=O)c1ccc(S(=O)(=O)N2CCCC2)cc1	0	107	-8	-13
Oc1ccccc1/C=N/N1CCCCC1	2	93	8	-16
CC(=O)Nc1ccc(NC(=O)C(C)n2nc(C)c([N+](=O)[O-])c2C)cc1 (stereo not given)	3.0*	96	14	-2
O=c1oc2ccccc2cc1-c1nc2c(s1)CCc1ccccc1-2	1	134*	-39	-4
SMILES	PERK inhibitor	STAT3 act	STAT3 blocker	STAT1 blocker
CCC(C)C(=O)Nc1cccc(SC)c1 (stereo not given)	0	113	-3	-19
CN1/C(=C/C(=O)c2cccs2)Sc2ccccc21	0	163*	-70	-44
O=C(Nc1ccc2c(c1)OCCO2)c1ccc2nccnc2c1	1	63	50*	-28
COc1ccc(S(=O)(=O)Nc2ccccn2)cc1OC	0	99	1	6
O=C(N/N=C/c1ccccc1C(=O)O)c1ccc(COc2cccc3cccnc23)cc1	0	106	-6	-15
Cc1ccc(Cl)c2c1NC(=O)C2(O)CC(=O)c1ccccc1O (stereo not given)	1	133*	-34	5
CCc1n[n+](CC(=O)c2ccccc2)c(N)s1	1	51	65*	59*
O=C(Cn1cnc2ccccc2c1=O)Nc1nc2ccccc2s1	0	136*	-38	4
